ChEMBL document CHEMBL5316292 (J Med Chem, 2023)

What was measured:
[1] = molecular target: Bromodomain-containing protein 3 (Homo sapiens, UniProt Q15059); experiment: Binding affinity to human partial length BRD3 BD2 (G306 to P416 residues) expressed in bacterial expression system assessed as change in melting temperature at 50 uM at 20 to 85 degreeC by SYPRO orange staining based thermal shift assay
Procedure, shortened: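 DSF thermal shift. 10 µM BD in 50 mM HEPES, 500 mM NaCl pH 7.5, with 50 µM compound or DMSO-matched control and 1:1000 Sypro Orange (ex 465/em 590 nm). Ramp 20–85 °C at 0.03 °C/s. Tm taken as the midpoint between fluorescence max and min. At least three independent experiments, SEM in °C.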

[2] = molecular target: Bromodomain-containing protein 2 (Homo sapiens, UniProt P25440); experiment: Binding affinity to human partial length BRD2 BD1 (K71 to N194 residues) expressed in bacterial expression system using H4K5acIC8acK12acK16ac-biotinylated peptide as substrate preincubated for 30 mins followed by substrate addition by AlphaScreen assay
Procedure, shortened: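 AlphaScreen. Biotinylated H4K5acK8acK12acK16ac peptide added at equal concentration to protein for 30 min. Donor and acceptor beads (25 µg/mL each) added, ≥1 h in the dark. Triplicate, curve-fitted, SEM.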

Bromodomain-containing protein 2, sequence (P25440 whole entry, the tested form may be a part): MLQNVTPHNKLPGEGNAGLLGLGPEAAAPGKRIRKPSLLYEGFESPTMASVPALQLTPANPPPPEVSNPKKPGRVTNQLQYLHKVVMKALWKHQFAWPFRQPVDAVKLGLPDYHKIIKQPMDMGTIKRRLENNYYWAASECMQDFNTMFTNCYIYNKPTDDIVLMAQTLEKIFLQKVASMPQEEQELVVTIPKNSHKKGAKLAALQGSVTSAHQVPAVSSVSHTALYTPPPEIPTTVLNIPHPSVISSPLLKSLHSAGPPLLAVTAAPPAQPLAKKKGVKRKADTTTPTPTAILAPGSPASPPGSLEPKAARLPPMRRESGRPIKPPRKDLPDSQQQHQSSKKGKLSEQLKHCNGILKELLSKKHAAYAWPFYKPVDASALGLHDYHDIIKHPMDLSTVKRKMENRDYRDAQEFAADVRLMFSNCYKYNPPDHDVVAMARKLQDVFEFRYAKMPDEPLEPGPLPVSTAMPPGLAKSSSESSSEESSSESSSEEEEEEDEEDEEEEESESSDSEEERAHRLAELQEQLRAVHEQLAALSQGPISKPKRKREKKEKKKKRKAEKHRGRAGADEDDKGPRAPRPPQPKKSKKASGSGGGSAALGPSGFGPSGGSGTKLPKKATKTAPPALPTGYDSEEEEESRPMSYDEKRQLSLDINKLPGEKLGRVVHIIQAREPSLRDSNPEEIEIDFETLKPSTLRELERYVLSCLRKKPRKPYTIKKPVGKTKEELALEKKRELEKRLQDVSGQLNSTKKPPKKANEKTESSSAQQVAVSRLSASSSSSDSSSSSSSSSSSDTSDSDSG
Bromodomain-containing protein 3, sequence (Q15059 2-726 limits assumed): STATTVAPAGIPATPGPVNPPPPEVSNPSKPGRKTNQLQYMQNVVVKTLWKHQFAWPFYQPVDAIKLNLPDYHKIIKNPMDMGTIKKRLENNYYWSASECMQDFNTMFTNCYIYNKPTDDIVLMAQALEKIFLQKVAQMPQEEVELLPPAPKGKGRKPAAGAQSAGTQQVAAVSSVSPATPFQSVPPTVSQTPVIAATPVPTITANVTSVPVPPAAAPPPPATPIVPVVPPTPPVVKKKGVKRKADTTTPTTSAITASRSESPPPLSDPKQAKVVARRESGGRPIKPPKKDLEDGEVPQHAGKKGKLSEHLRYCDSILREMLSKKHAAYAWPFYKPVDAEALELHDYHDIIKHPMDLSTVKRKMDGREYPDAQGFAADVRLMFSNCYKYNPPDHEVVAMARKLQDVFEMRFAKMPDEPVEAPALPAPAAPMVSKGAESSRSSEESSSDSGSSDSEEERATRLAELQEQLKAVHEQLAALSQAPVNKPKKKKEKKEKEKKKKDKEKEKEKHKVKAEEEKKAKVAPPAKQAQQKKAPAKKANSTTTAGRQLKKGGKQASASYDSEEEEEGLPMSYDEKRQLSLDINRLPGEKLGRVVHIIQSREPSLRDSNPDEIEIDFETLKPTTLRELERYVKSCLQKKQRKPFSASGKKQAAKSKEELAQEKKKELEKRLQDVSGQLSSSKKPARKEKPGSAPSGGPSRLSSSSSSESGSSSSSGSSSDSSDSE

Work on `CC(=O)OC[C@]12CC[C@H]3[C@@H](C[C@H]4O[C@]45CC=CC(=O)[C@]35C)[C@]1(O)CC[C@@]2(O)[C@@](C)(O)[C@H]1CC(C)=C(C)C(=O)O1` yielded a ΔTm [1] of 7.45 °C and an IC50 [2] of 103 nM.
